Compound activity as filed in PubChem.
Compounds with a hit are over-represented: about 2% of the library has one in this group of screens.
CCR6 antagonist: CCR6 receptor antagonists, primary screen, cell-based, CHO-K1, luminescence, beta-arrestin, uHTS | AID 493098, 2011 | 340,000 tested, 0.49% active | C-C chemokine receptor type 6 (Homo sapiens), P51684 | inhibition, % at 20 µM | CHO-K1 CCR6 PathHunter beta-arrestin, CCL20-stimulated;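 active = compounds whose inhibition of the agonist-driven luminescence signal at 20 µM reaches about 50%, limit read from the data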;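 also: cells stimulated with CCL20 at 14 nM final; plate controls were DMSO with CCL20 for no effect and DMSO without agonist for full effect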
EBI2 antag: EBI2 receptor antagonists, beta-arrestin recruitment, primary screen, cell-based, luminescence, 7a,25-OHC stimulation, uHTS; G-protein coupled receptor 183 (Homo sapiens), P32249; 7a,25-OHC stimulated; inhibition, % at 5 µM; 360,000 tested, 0.81% active; in the data active = inhibition above about 38%;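 also: enzyme fragment complementation signal reports receptor beta-arrestin coupling in cells; 0% = agonist plus DMSO wells and 100% = wells without agonist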
GAA850 FXN act: FXN promoter activators, primary screen, cell-based, luciferase luminescence, HEK293 lucGAA850. HEK293 lucGAA850 FXN promoter luciferase reporter, 24 h; percent of 10 µM SAHA response. activation, % at 6 µM. 360,000 tested, 0.56% active;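 active = activation above the average of all compounds screened plus 3 SD, cutoff fixed separately per campaign, cut at about 7.5% in these data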;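 also: 0% = DMSO wells and 100% = 10 µM SAHA wells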
APJ antagonist: antagonists of human apelin receptor APJ, primary screen, CHO-K1 cells, beta-arrestin complementation, luminescence; P35414; inhibition, % at 20 µM; 330,000 tested, 0.32% active; AID 2521, 2010;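 active = inhibition above about 40% at 20 µM, limit read from the data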;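 also: cells challenged with 10 nM apelin-13 agonist together with compound; plate controls were apelin-13 plus DMSO wells for no effect and DMSO wells lacking apelin-13 for full effect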
Target sequence (P35414 whole entry, looked up): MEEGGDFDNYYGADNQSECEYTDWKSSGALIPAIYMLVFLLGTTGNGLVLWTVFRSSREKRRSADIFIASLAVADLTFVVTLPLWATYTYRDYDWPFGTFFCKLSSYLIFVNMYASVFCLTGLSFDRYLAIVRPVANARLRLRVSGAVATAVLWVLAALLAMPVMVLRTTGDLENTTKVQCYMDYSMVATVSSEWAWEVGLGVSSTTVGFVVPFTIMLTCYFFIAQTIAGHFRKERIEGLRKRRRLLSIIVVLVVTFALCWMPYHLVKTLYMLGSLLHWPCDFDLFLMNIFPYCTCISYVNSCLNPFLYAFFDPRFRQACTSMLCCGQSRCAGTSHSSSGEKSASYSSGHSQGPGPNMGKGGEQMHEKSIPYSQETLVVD
CXCR6 block: CXCR6 receptor inhibitors, primary screen, cell-based, beta-arrestin, luminescence, CHO-K1 PathHunter, 1536-well. 360,000 tested, 0.36% active. AID 602244, 2012. inhibition, % at 20 µM. C-X-C chemokine receptor type 6 (Homo sapiens), O00574; in the data active = inhibition above about 34%, passing the limit was not always enough;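 also: antagonist mode with CXCL16 agonist at 10 nM final; 0% = 10 nM CXCL16 with DMSO and 100% = unstimulated wells without agonist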
APJ ag: agonists of human apelin receptor APJ, primary screen, CHO-K1 cells, PathHunter beta-arrestin, luminescence | activation, % at 20 µM | 330,000 tested, 0.11% active | 0% DMSO wells, 100% apelin | AID 2520, 2010 | P35414;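 active = activation more than six SD over the plate average, tested at 20 µM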;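 also: 0% = DMSO alone and 100% = apelin-13 at 10 nM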
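Incubation: overnight seeding, 90 min compound at 25 °C, 1 h detection; test system: PathHunter CHO-K1 APJ (AGTRL-1) beta-arrestin reporter cells; amount: 1000 cells/well; doses: one dose, 20 µM compound, 1% DMSO; measured by: beta-gal luminescence; measure: agonist-driven arrestin binding to APJ; benchmarks: negative DMSO alone, positive Apelin-13 at 10 nM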
GAA30 counter: GAA30 FXN promoter activators, confirmation, counter-screen for GAA850 frataxin promoter activator project, cell-based, luminescence, HEK293, lucGAA30, triplicate. shares compounds with GAA850 FXN act. HEK293 lucGAA30 FXN promoter luciferase, 24 h; DMSO = 0%, 5 µM ipriflavone = 100%. activation, % at 6 µM. 1,900 tested, 66% active;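 active = mean activation above the mean of solvent-only control wells plus 3 SD, cut at about 22% in these data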;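 also: counterscreen of GAA850 promoter hits where activity marks nonselective or luminescence artifacts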
GAA850 confirm: FXN GAA850 promoter activators in reporter cells, confirmation, cell-based, luminescence, HEK293 lucGAA850, triplicate; shares compounds with GAA850 FXN act; HEK293 lucGAA850 FXN promoter luciferase reporter, 24 h; 100% = activation by SAHA; activation, % at 6 µM; 1,900 tested, 86% active;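 active = mean activation above a set limit taken from the primary screen, cut at about 8% in these data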;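 also: 0% = DMSO wells and 100% = 10 µM SAHA wells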
An asterisk follows results filed as active; / = no result shown.

SMILES	CCR6 antagonist	EBI2 antag	GAA850 FXN act	APJ antagonist	CXCR6 block	APJ ag	GAA30 counter	GAA850 confirm
COC(=O)[C@]12CCCCC=C1N(Cc1cccc3ccccc13)C(=O)[C@H](CC(=O)N1CCSCC1)C2	/	-1.1	/	/	2.2	/	/	/
CCCCN1C(=O)C(CC(=O)NCCc2ccccn2)CC(C(=O)N2CCCCCC2)=C1C (centres undefined)	/	-3.5	/	/	3.6	/	/	/
Cc1nn(-c2nnc(NC3CCCCC3)nn2)c(C)c1Br	7.5	-5.6	8.6*	-5.0	-9.6	-0.6	124.0*	39.5*
Cc1c(C(=O)Nc2ccncc2)sc2nc(-c3ccc(F)cc3)cn12	-5.7	-1.5	14.9*	-6.1	-12.1	9.9	45.7*	24.7*
CCCCn1nnnc1C1(C)CCC(=O)N1Cc1ccco1 (centres undefined)	/	-7.0	/	/	-8.7	/	/	/
Cc1ccc2nc(COC(=O)c3cccnc3Cl)cc(=O)n2c1	/	-3.4	2.2	/	-7.5	/	/	/
O=C(CN1CCN(C(=O)c2ccc(-c3nc4ccccc4s3)o2)CC1)Nc1ccc(F)cc1	5.2	8.9	1.5	-1.3	-10.5	0.9	/	/
CC(C)CN1CCN(C(=O)COC(=O)c2ccc(S(C)(=O)=O)c([N+](=O)[O-])c2)CC1	/	11.8	9.7*	/	3.2	/	70.2*	14.9*
CCCC[C@@H]1CNC(=O)C(=O)N1CCCCC1CCCCC1	/	3.2	/	/	5.0	/	/	/
Cc1cc(C)nc(SC2=CS(=O)(=O)c3ccccc32)n1	12.6	-53.6	-6.0	-11.1	8.8	-4.2	/	/
COc1ccccc1-c1cc2c(c3c1ccn3C)C1CCC2C1 (centres undefined)	/	16.6	/	/	-5.0	/	/	/
O=C(c1cc2cc(Cl)ccc2o1)N1CCCC1	11.9	4.2	3.0	-4.8	5.4	-4.0	/	/
O=C(Nc1ccc(N2CCCCC2)cc1)c1ccc([N+](=O)[O-])o1	12.5	4.6	12.8*	-38.3	-2.9	1.2	114.2*	67.4*
O=C(NC1CCCC1)C(c1ccsc1)N(Cc1ccccc1)C(=O)Cc1cccs1 (centres undefined)	15.7	24.0	14.0*	14.9	5.6	-5.6	14.1	19.1*
Oc1ccc(Nc2ncnc3c2oc2ccccc23)cc1	4.8	11.2	11.6*	-13.6	-2.0	-1.1	143.2*	39.7*
COc1ccc(-c2cc(C(=O)NC(C)C)no2)cc1	13.3	1.5	8.1*	-15.0	9.5	-5.2	106.2*	32.3*
Cc1cnc(NC(=O)c2sc(Nc3ccccc3)nc2N)o1	2.0	6.0	2.9	-2.9	-6.2	-3.8	/	/
CCCCCCC(=O)Oc1cccc(C2=CC(=O)CC(C)(C)C2=O)c1	/	-5.7	0.5	/	-4.4	/	/	/
CC(C)n1cnc2c(Nc3cccc(Cl)c3)nc(NCCCO)nc21	-0.8	19.2	8.7*	-8.3	-1.5	-8.4	53.5*	15.4*
CCOc1ccc(S(=O)(=O)N2CCN(C(=O)CCOc3ccccc3C)CC2)cc1	12.2	30.4	-3.6	21.2	-1.9	2.6	/	/
